{"source": "paper PMC4556268", "about": "(Biochemistry, 2008)", "key": {"RhoGDIα [1]": {"target": "T1, RhoGDIα (Homo sapiens, UniProt P52565)", "T1 sequence (P52565 1-204)": "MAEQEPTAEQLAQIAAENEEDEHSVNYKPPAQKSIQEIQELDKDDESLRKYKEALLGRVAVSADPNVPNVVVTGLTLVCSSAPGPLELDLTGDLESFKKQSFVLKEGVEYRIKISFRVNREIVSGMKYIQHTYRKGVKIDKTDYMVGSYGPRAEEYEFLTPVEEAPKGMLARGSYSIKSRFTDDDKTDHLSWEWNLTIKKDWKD", "assay": "Photo-affinity labeling of RhoGDIα with azialcohols, LC-MSMS", "assay_type": "binding"}, "RhoGDIα [2]": {"target": "T1, RhoGDIα", "assay_type": "binding", "method_in_brief": "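For n-alkanols, halothane was equilibrated first, then alkanol titrated from stocks while emission at 330 nm was tracked; buffer-only additions controlled for halothane evaporation. For AGGC (0–300 µM), 30 min preincubation ±1 mM halothane in gas-tight syringes, then dilution into cuvette. Recovery […] fitted by Hill-type equation (EC50, Fmax, h).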"}, "RhoGDIα [3]": {"target": "T1, RhoGDIα", "assay_type": "binding", "method_in_brief": "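RhoGDIα at 500 nM in 2.8 mL Buffer B (pH 7.5 Tris) in screw-top sealed cuvette with minimal headspace; halothane 0–800 µM; 60 min at room temperature. Steady-state tryptophan emission spectra, excitation 295 nm. Quenching taken as FQ/F0, averaging >10 points at the emission maximum. Fitted to Eq. 1 for Kd, h and maximal quenching.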", "remark": "listed apart in the source"}, "RhoGDIα–Cdc42 complex": {"target": "T2, RhoGDIα–Cdc42 complex (Homo sapiens, UniProt P52565)", "T2 sequence (P52565 1-204)": "T1 sequence (P52565 1-204)", "assay_type": "biochemical", "settings": "for effect on association of Cdc42 with membranes (Req,Cdc42) / Cdc42–RhoGDIα Dissociation h: with EDTA and GMPPNP; for Cdc42–RhoGDIα Dissociation h: fit to Eq. 6", "method_in_brief": "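SPR on L1 chip at 25°C. Running buffer 10 mM HEPES pH 7.4, 150 mM NaCl. Surface cleaned with 10 mM CHAPS; POPC/POPS (4:1) 100 nm LUV captured at 5 µL/min for 15 min; conditioned with 10 mM glycine pH 1.5 and 10 mM NaOH. RhoGDIα–Cdc42 complex typically 0.5 µM in Buffer A with 50 µM GMPPNP and n-alkanol. 14.3 mM EDTA initiated exchange and dissociation. Req from first-order fits versus complex concentration.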"}, "Cdc42": {"target": "Cdc42 (Homo sapiens, UniProt P60953)", "sequence (P60953 whole entry)": "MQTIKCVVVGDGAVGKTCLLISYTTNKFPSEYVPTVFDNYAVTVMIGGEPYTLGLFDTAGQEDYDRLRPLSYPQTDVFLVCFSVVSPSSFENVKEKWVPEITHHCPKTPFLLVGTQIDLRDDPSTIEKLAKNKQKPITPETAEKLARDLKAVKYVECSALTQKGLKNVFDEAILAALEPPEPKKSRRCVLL", "settings": "50 mM (results not shown)"}, "[4]": {"settings": "read-out: Halothane Binding EC50, 0.2 mM halothane, RhoGDIα 500 nM, fit to Eq. 2"}, "[5]": {"settings": "read-out: Halothane Binding KI, 0.2 mM halothane, calculated using Eq. 3"}}, "note": "Read-outs that look alike come from different tables or passages of the source.", "data": [{"molecule": "CC1(CCO)N=N1", "note": "[3-azibutanol]", "values": [{"measurement": "Lowest 3-azialcohol concentration where photoincorporation was detected", "setting": "RhoGDIα [1]; AGGC +", "result": 100, "unit": "µM"}, {"measurement": "Residue photolabeled / photolabeled peptide", "setting": "RhoGDIα [1]; AGGC –", "result": "Photolabeled peptide not detected"}]}, {"molecule": "CCCCCC1(CCO)N=N1", "note": "[3-azioctanol]", "values": [{"measurement": "Lowest 3-azialcohol concentration where photoincorporation was detected", "setting": "RhoGDIα [1]; AGGC +", "result": 10, "unit": "µM"}, {"measurement": "Lowest 3-azialcohol concentration where photoincorporation was detected", "setting": "RhoGDIα [1]; AGGC –", "result": 10, "unit": "µM"}, {"measurement": "photolabeling of E193", "setting": "RhoGDIα [1]; at levels up to 1 mM", "result": "not photolabeled"}]}, {"molecule": "CC(=O)N[C@@H](CSC/C=C(\\C)CC/C=C(\\C)CC/C=C(\\C)CCC=C(C)C)C(=O)O", "note": "[AGGC, N-acetyl geranylgeranyl cysteine]", "values": [{"measurement": "effect on RhoGDIα tryptophan fluorescence in the absence of halothane", "setting": "RhoGDIα [2]; control without halothane (results not shown)", "result": "unaffected"}, {"measurement": "Ki", "setting": "RhoGDIα [2]; read-out: KI for the displacement of halothane, from EC50 by Eq. 3", "result": 0.01, "unit": "mM"}]}, {"molecule": "FC(F)(F)C(Cl)Br", "note": "(stereo not shown) [halothane, 2-bromo-2-chloro-1,1,1-trifluoroethane]", "values": [{"measurement": "Kd", "setting": "RhoGDIα [3]", "result": "0.147 ± 0.007", "unit": "mM"}, {"measurement": "blue shift in the emission maxima", "setting": "RhoGDIα [3]; dose dependent, halothane 0–800 µM", "result": "~ 2 nm"}, {"measurement": "Hill coefficient h for halothane binding", "setting": "RhoGDIα [3]; fit to Eq. 1", "result": "0.91±0.2"}, {"measurement": "plateau tryptophan fluorescence intensity, of the original signal", "setting": "RhoGDIα [3]; halothane 0–800 µM", "result": "~ 30%"}]}, {"molecule": "CCCCCCCO", "note": "[n-heptanol]", "values": [{"measurement": "effect on halothane-induced tryptophan quenching", "setting": "RhoGDIα [2]; 0.2 mM halothane", "result": "negligible effects"}, {"measurement": "effect on association of Cdc42 with membranes (Req,Cdc42)", "setting": "RhoGDIα–Cdc42 complex", "result": "unaffected"}]}, {"molecule": "CCCCCCO", "note": "[n-hexanol]", "values": [{"measurement": "effect on halothane-induced tryptophan quenching", "setting": "RhoGDIα [2]; 0.2 mM halothane", "result": "did not reach saturation within the concentration range used"}, {"measurement": "effect on association of Cdc42 with membranes (Req,Cdc42)", "setting": "RhoGDIα–Cdc42 complex", "result": "unaffected"}]}, {"molecule": "CCO", "note": "[n=2, ethanol]", "values": [{"measurement": "Halothane Binding h", "setting": "RhoGDIα [2]; 0.2 mM halothane, fit to Eq. 2", "result": "1.4 ± 0.4"}, {"measurement": "EC50", "setting": "RhoGDIα [2]; [4]", "result": "100 ± 58", "unit": "mM"}, {"measurement": "Ki", "setting": "RhoGDIα [2]; [5]", "result": "42 ± 24", "unit": "mM"}, {"measurement": "Cdc42–RhoGDIα Dissociation h", "setting": "RhoGDIα–Cdc42 complex", "result": "1.2 ± 0.2"}]}, {"molecule": "CCCO", "note": "[n=3]", "values": [{"measurement": "Halothane Binding Fmax", "setting": "RhoGDIα [2]; 0.2 mM halothane, fit to Eq. 2", "result": "40 ± 9"}, {"measurement": "Halothane Binding h", "setting": "RhoGDIα [2]; 0.2 mM halothane, fit to Eq. 2", "result": "1.2 ± 0.2"}, {"measurement": "EC50", "setting": "RhoGDIα [2]; [4]", "result": "48 ± 4.5", "unit": "mM"}, {"measurement": "Ki", "setting": "RhoGDIα [2]; [5]", "result": "20 ± 2", "unit": "mM"}]}, {"molecule": "CCCCO", "note": "[n=4, n-butanol]", "values": [{"measurement": "effect on rate and extent of exchange of MANT-GDP for GDP", "setting": "Cdc42", "result": "neither the rate nor the extent of exchange of MANT-GDP for GDP were affected"}, {"measurement": "Fmax for displacement of halothane", "setting": "RhoGDIα [2]; 0.1 mM halothane", "result": "0.55 ± 0.06"}, {"measurement": "h for displacement of halothane", "setting": "RhoGDIα [2]; 0.1 mM halothane", "result": "1.0 ± 0.4"}, {"measurement": "Fmax for displacement of halothane", "setting": "RhoGDIα [2]; 0.2 mM halothane", "result": "0.59 ± 0.04"}, {"measurement": "h for displacement of halothane", "setting": "RhoGDIα [2]; 0.2 mM halothane", "result": "1.1 ± 0.2"}, {"measurement": "Halothane Binding Fmax", "setting": "RhoGDIα [2]; 0.2 mM halothane, fit to Eq. 2", "result": "51 ± 4"}, {"measurement": "Halothane Binding h", "setting": "RhoGDIα [2]; 0.2 mM halothane, fit to Eq. 2", "result": "1.1 ± 0.1"}, {"measurement": "Fmax for displacement of halothane", "setting": "RhoGDIα [2]; 0.5 mM halothane", "result": "0.59 ± 0.05"}, {"measurement": "h for displacement of halothane", "setting": "RhoGDIα [2]; 0.5 mM halothane", "result": "1.0 ± 0.1"}, {"measurement": "Fmax for displacement of halothane", "setting": "RhoGDIα [2]; 1.0 mM halothane", "result": "0.65 ± 0.08"}, {"measurement": "h for displacement of halothane", "setting": "RhoGDIα [2]; 1.0 mM halothane", "result": "1.2 ± 0.2"}, {"measurement": "Hill coefficient h", "setting": "RhoGDIα [2]; independent of halothane concentration or chain length", "result": "~ 1"}, {"measurement": "EC50", "setting": "RhoGDIα [2]; read-out: EC50 for displacement of halothane, 0.1 mM halothane", "result": "3 ± 1", "unit": "mM"}, {"measurement": "EC50", "setting": "RhoGDIα [2]; read-out: EC50 for displacement of halothane, 0.2 mM halothane", "result": "11 ± 3", "unit": "mM"}, {"measurement": "EC50", "setting": "RhoGDIα [2]; read-out: EC50 for displacement of halothane, 0.5 mM halothane", "result": "22 ± 5", "unit": "mM"}, {"measurement": "EC50", "setting": "RhoGDIα [2]; read-out: EC50 for displacement of halothane, 1.0 mM halothane", "result": "52 ± 8", "unit": "mM"}, {"measurement": "EC50", "setting": "RhoGDIα [2]; [4]", "result": "10 ± 3", "unit": "mM"}, {"measurement": "Ki", "setting": "RhoGDIα [2]; [5]", "result": "4.2 ± 1.2", "unit": "mM"}, {"measurement": "effect on association of Cdc42 with membranes", "setting": "RhoGDIα–Cdc42 complex; in the absence of EDTA and GMPPNP", "result": "negligible effects"}, {"measurement": "Cdc42–RhoGDIα Dissociation h", "setting": "RhoGDIα–Cdc42 complex", "result": "1.5 ± 0.3"}]}]}
